Measurements taken from ChEMBL document CHEMBL3286149, “Synthesis of rigidified eIF4E/eIF4G inhibitor-1 (4EGI-1) mimetic and their in vitro characterization as inhibitors of protein-protein interaction” (J Med Chem, 2014).

Experiments:
[1] = Antiproliferative activity against human CRL2813 cells assessed as inhibition of cell proliferation after 5 days by sulforhodamine B assay; type: functional, cell-based; details: CRL2813, 120 h
Outline: (§1)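 Adherent cells (CRL-2351 breast, CRL-2813 melanoma) in 96-well plates kept 5 days with compound at 0.54–20 μM. Fixed in cold 10% TCA at 4 °C overnight, stained 1 h at RT with 0.057% SRB in 1% acetic acid, unbound dye removed with 1% acetic acid, bound dye dissolved in 10 mM Tris pH 10, absorbance read at 510 nm. IC50 reported.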

[2] = Antiproliferative activity against human CRL2351 cells assessed as inhibition of cell proliferation after 5 days by sulforhodamine B assay; type: functional, cell-based; details: 120 h; outline: as §1
[3] = target: Eukaryotic translation initiation factor 4E (Homo sapiens, UniProt P06730); assay: Displacement of N-alpha-fluorescein tagged eIF4G-derived peptide from GST-DN26-eIF4E (unknown origin) by fluorescence polarization assay
Sequence of Eukaryotic translation initiation factor 4E (P06730 whole entry): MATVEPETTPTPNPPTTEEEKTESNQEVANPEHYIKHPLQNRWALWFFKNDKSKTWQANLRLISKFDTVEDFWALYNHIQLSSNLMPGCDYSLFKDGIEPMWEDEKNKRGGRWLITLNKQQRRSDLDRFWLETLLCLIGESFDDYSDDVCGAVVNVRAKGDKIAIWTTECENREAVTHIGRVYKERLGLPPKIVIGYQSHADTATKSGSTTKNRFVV

[4] = Retention time of the compound by RP-HPLC analysis; type: physicochemical
Outline: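 C18 Xbridge column (4.6 mm × 100 mm), 1 mL/min, detection at 254 nm. Mobile phase A 0.1% v/v FA in water, B 0.1% v/v TFA in acetonitrile. Linear gradient usually 0–100% B over 26 min; some runs 50–100% B over 20 min or 30–100% B over 26 min.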

Row | SMILES | IC50 [3] | Retention_time [4] | IC50 [1] | IC50 [2]
1 | O=C(O)/C(Cc1ccccc1[N+](=O)[O-])=N\Nc1nc(-c2ccc(Cl)c(Cl)c2)cs1 | – | – | 15.3 µM | 11.6 µM
2 | O=C(O)/C(Cc1ccccc1[N+](=O)[O-])=N/Nc1nc2c(s1)CCc1cc(Cl)c(Cl)cc1-2 | 21.5 µM | 8.37 min | 3.8 µM | 4.1 µM
3 | O=C(O)/C(Cc1ccccc1[N+](=O)[O-])=N\Nc1nc2c(s1)CCc1cc(Cl)c(Cl)cc1-2 | 34 µM | 10.79 min | 12 µM | > 20 µM
4 | O=C(O)/C(Cc1ccccc1[N+](=O)[O-])=N/Nc1nc2c(s1)CCc1c-2ccc(Cl)c1Cl | – | 8.69 min | 3.6 µM | 4.4 µM
5 | O=C(O)/C(Cc1ccccc1[N+](=O)[O-])=N/Nc1nc2c(s1)COc1cc(Cl)c(Cl)cc1-2 | – | 12.77 min | 3.1 µM | 5.2 µM
6 | O=C(O)/C(Cc1ccccc1[N+](=O)[O-])=N\Nc1nc2c(s1)COc1cc(Cl)c(Cl)cc1-2 | – | 14.74 min | 8.7 µM | 15.4 µM
7 | O=C(O)/C(Cc1ccccc1[N+](=O)[O-])=N/Nc1nc2c(s1)CSc1cc(Cl)c(Cl)cc1-2 | – | 10.33 min | 5.1 µM | 17.6 µM
8 | O=C(O)/C(Cc1ccccc1[N+](=O)[O-])=N\Nc1nc2c(s1)CSc1cc(Cl)c(Cl)cc1-2 | – | 13.33 min | 10.5 µM | 17.7 µM
9 | O=C(O)/C(Cc1ccccc1[N+](=O)[O-])=N\Nc1nc2c(s1)CSc1c-2ccc(Cl)c1Cl | – | 18.23 min | 7 µM | 16.7 µM
10 | O=C(O)/C(Cc1ccccc1[N+](=O)[O-])=N/Nc1nc2c(s1)C[S+]([O-])c1cc(Cl)c(Cl)cc1-2 (stereo not drawn) | – | 9.82 min | 7.5 µM | > 20 µM
11 | O=C(O)/C(Cc1ccccc1[N+](=O)[O-])=N\Nc1nc2c(s1)C[S+]([O-])c1cc(Cl)c(Cl)cc1-2 (stereo not drawn) | – | 10.38 min | 4.1 µM | 10.3 µM
12 | O=C(O)/C(Cc1ccccc1[N+](=O)[O-])=N\Nc1nc2c(s1)C[S+]([O-])c1c-2ccc(Cl)c1Cl (stereo not drawn) | – | 10.12 min | 11.4 µM | 19.8 µM
13 | O=C(O)/C(Cc1ccccc1[N+](=O)[O-])=N/Nc1nc2c(s1)CS(=O)(=O)c1c-2ccc(Cl)c1Cl | – | 12.41 min | – | –
14 | COc1cc2c(cc1OC)-c1nc(N/N=C(/Cc3ccccc3[N+](=O)[O-])C(=O)O)sc1CC2 | – | 11.22 min | > 20 µM | > 20 µM
15 | COc1ccc2c(c1OC)OCc1sc(N/N=C(\Cc3ccccc3[N+](=O)[O-])C(=O)O)nc1-2 | – | 8.78 min | > 20 µM | –
16 | COc1ccc2c(c1OC)OCc1sc(N/N=C(/Cc3ccccc3[N+](=O)[O-])C(=O)O)nc1-2 | – | 10.38 min | – | –
17 | COc1cc2c(cc1OC)-c1nc(N/N=C(\Cc3ccccc3[N+](=O)[O-])C(=O)O)sc1CO2 | – | 9.07 min | > 20 µM | –
18 | COc1cc2c(cc1OC)-c1nc(N/N=C(/Cc3ccccc3[N+](=O)[O-])C(=O)O)sc1CO2 | – | 10.9 min | – | –

Now from value to compound, other results behind:

Row | IC50 [3] | Retention_time [4] | SMILES | IC50 [1] | IC50 [2]
19 | – | 11.39 min | O=C(O)/C(Cc1ccccc1[N+](=O)[O-])=N\Nc1nc2c(s1)CCc1c-2ccc(Cl)c1Cl | 10.6 µM | 11.2 µM
20 | – | 11.6 min | O=C(O)/C(Cc1ccccc1[N+](=O)[O-])=N/Nc1nc2c(s1)COc1c-2ccc(Cl)c1Cl | 5.8 µM | 16.6 µM
21 | – | 13.6 min | O=C(O)/C(Cc1ccccc1[N+](=O)[O-])=N\Nc1nc2c(s1)COc1c-2ccc(Cl)c1Cl | 12.3 µM | > 20 µM
22 | – | 15.66 min | O=C(O)/C(Cc1ccccc1[N+](=O)[O-])=N/Nc1nc2c(s1)CSc1c-2ccc(Cl)c1Cl | 4.5 µM | 9.1 µM
23 | – | 8.74 min | O=C(O)/C(Cc1ccccc1[N+](=O)[O-])=N/Nc1nc2c(s1)C[S+]([O-])c1c-2ccc(Cl)c1Cl (stereo not drawn) | 11.2 µM | > 20 µM
24 | – | 13.63 min | O=C(O)/C(Cc1ccccc1[N+](=O)[O-])=N\Nc1nc2c(s1)CS(=O)(=O)c1c-2ccc(Cl)c1Cl | – | –
25 | – | 11.48 min | O=C(O)/C(Cc1ccccc1[N+](=O)[O-])=N/Nc1nc2c(s1)CS(=O)(=O)c1cc(Cl)c(Cl)cc1-2 | – | –
26 | – | 12.41 min | O=C(O)/C(Cc1ccccc1[N+](=O)[O-])=N\Nc1nc2c(s1)CS(=O)(=O)c1cc(Cl)c(Cl)cc1-2 | – | –
27 | – | 10 min | COc1cc2c(cc1OC)-c1nc(N/N=C(\Cc3ccccc3[N+](=O)[O-])C(=O)O)sc1CC2 | 12.1 µM | > 20 µM
